Reference: ChEMBL document CHEMBL3400039, “Design, synthesis and in vitro cell-based evaluation of the anti-cancer activities of hispolon analogs” (Bioorg Med Chem, 2015)
Activity calls are given as the source filed them. The rule behind the calls is not given here.

What was measured:
[1] = tested on: HEK293; assay: Cytotoxicity against HEK293 cells expressing pcDNA3.1 at 100 uM after 72 hrs by MTT assay; format: cell-based; details: human, hek293, 72 h
Procedure, shortened: (§1)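 Cells kept as adherent monolayers in DMEM with 10% FBS, 37°C, 5% CO2. Trypsin-harvested, seeded at 5 × 10^3 cells/well, then exposed to compound at 0.1 to 100 µM for 72 h. MTT (4 mg/ml) added for 4 h, formazan dissolved in DMSO, absorbance read at 570 nm. At least three experiments, each in triplicate; mean±SD.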

[2] = tested on: S1; assay: Cytotoxicity against human S1 cells at 100 uM after 72 hrs by MTT assay; format: functional, cell-based; procedure, shortened: as §1
[3] = tested on: MDA-MB-231; assay: Cytotoxicity against human MDA-MB-231 cells at 100 uM after 72 hrs by MTT assay; format: functional, cell-based; procedure, shortened: as §1
[4] = tested on: DU-145; assay: Cytotoxicity against human DU145 cells at 100 uM after 72 hrs by MTT assay; format: functional, cell-based; procedure, shortened: as §1
[5] = tested on: MDCK; assay: Cytotoxicity against MDCK cells at 100 uM after 72 hrs by MTT assay; format: cell-based, Canis lupus familiaris; details: dog; procedure, shortened: as §1
[6] = Cytotoxicity against mouse NIH/3T3 cells at 100 uM after 72 hrs by MTT assay; format: cell-based; details: nih3t3, 72 h; procedure, shortened: as §1
[7] = tested on: HCT-116; assay: Cytotoxicity against human HCT116 cells at 100 uM after 72 hrs by MTT assay; format: functional, cell-based; procedure, shortened: as §1
[8] = tested on: MCF7; assay: Cytotoxicity against human MCF7 cells at 100 uM after 72 hrs by MTT assay; format: functional, cell-based; procedure, shortened: as §1
[9] = tested on: PC-3; assay: Cytotoxicity against human PC3 cells at 100 uM after 72 hrs by MTT assay; format: functional, cell-based; procedure, shortened: as §1
[10] = tested on: HEK293; assay: Cytotoxicity against HEK293 cells expressing ABCB1 after 72 hrs by MTT assay; format: functional, cell-based; details: Homo sapiens, HEK293, 72 h; procedure, shortened: as §1
[11] = tested on: HEK293; assay: Cytotoxicity against HEK293 cells expressing pcDNA3.1 after 72 hrs by MTT assay; format: cell-based; details: Homo sapiens, HEK293, 72 h; procedure, shortened: as §1
[12] = tested on: MCF7; assay: Cytotoxicity against human MCF7 cells after 72 hrs by MTT assay; format: functional, cell-based; details: MCF7, 72 h; procedure, shortened: as §1
[13] = tested on: HEK293; assay: Resistance index, ratio of IC50 for HEK293 cells expressing ABCB1 to IC50 for HEK293 cells expressing pcDNA3.1; parameters: species or system Homo sapiens
Procedure, shortened: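 Fold resistance is the IC50 in P-glycoprotein-overexpressing HEK293/ABCB1 cells divided by the IC50 in empty-vector HEK293/pcDNA3.1 cells. IC50s from the 72 h MTT assay; paclitaxel was the positive-control ABCB1 substrate.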

[14] = Cytotoxicity against mouse NIH/3T3 cells after 72 hrs by MTT assay; format: cell-based; details: NIH3T3, 72 h; procedure, shortened: as §1
[15] = Cytotoxicity against human PC3 cells after 72 hrs by MTT assay; format: functional, cell-based; details: PC-3, 72 h; procedure, shortened: as §1
[16] = Cytotoxicity against human S1 cells after 72 hrs by MTT assay; format: functional, cell-based; details: S1, 72 h; procedure, shortened: as §1
[17] = tested on: DU-145; assay: Cytotoxicity against human DU145 cells after 72 hrs by MTT assay; format: functional, cell-based; details: DU-145, 72 h; procedure, shortened: as §1
[18] = tested on: MDCK; assay: Cytotoxicity against MDCK cells after 72 hrs by MTT assay; format: cell-based; details: Canis lupus familiaris; procedure, shortened: as §1
[19] = Cytotoxicity against human HCT116 cells after 72 hrs by MTT assay; format: functional, cell-based; details: HCT-116, 72 h; procedure, shortened: as §1
[20] = tested on: MDA-MB-231; assay: Cytotoxicity against human MDA-MB-231 cells after 72 hrs by MTT assay; format: functional, cell-based; details: MDA-MB-231, 72 h; procedure, shortened: as §1

Row | Compound | Activity [1] | Activity [2] | Activity [3] | Activity [4] | Activity [5] | Activity [6] | Activity [7] | Activity [8] | Activity [9] | IC50 [10] [µM] | IC50 [11] [µM] | IC50 [12] [µM] | Ratio IC50 [13] | IC50 [14] [µM] | IC50 [15] [µM] | IC50 [16] [µM] | IC50 [17] [µM] | IC50 [18] [µM] | IC50 [19] [µM] | IC50 [20] [µM]
1 | COc1ccc(CCc2cc(C)no2)cc1 | Non-toxic | inactive | inactive | inactive | Non-toxic | Non-toxic | inactive | inactive | inactive | – | – | – | – | – | – | – | – | – | – | –
2 | COc1ccc(/C=C/c2cc(C)no2)cc1 | – | – | – | – | – | – | – | – | – | 66.3 | 58.3 | > 100 | 1.1 | > 100 | > 100 | 76.4 | > 100 | 70.2 | 22.4 | –
3 | COc1ccc(CCc2cc(C)no2)cc1OC | Non-toxic | inactive | inactive | inactive | Non-toxic | Non-toxic | inactive | inactive | inactive | – | – | – | – | – | – | – | – | – | – | –
4 | Cc1cc(/C=C/c2ccc(O)cc2)[nH]n1 | – | – | – | – | – | – | – | – | – | 68.9 | 77.4 | – | 0.9 | 59.2 | 48.1 | 32.9 | – | 80 | 38.8 | 23.2
5 | COc1ccc(/C=C/c2cc(C)n[nH]2)cc1 | – | – | – | – | – | – | – | – | – | 16.5 | 12.9 | 9.7 | 1.3 | 19.9 | 8.9 | 8.4 | – | – | 9.4 | 10.7
6 | Cc1cc(/C=C/c2ccc(O)cc2)on1 | – | – | – | – | – | – | – | – | – | – | – | – | 1 | 88.5 | 50.2 | 44.2 | 67.2 | 58.3 | 67.9 | 55.5
7 | COc1cc(/C=C/c2cc(C)[nH]n2)ccc1O | – | – | – | – | – | – | – | – | – | 45.2 | 47.7 | – | 0.9 | 66.3 | 16.5 | 29.4 | 32.2 | 35.4 | 78.8 | 67
8 | Cc1cc(CCc2ccc(O)cc2)on1 | Non-toxic | inactive | inactive | inactive | Non-toxic | Non-toxic | inactive | inactive | inactive | – | – | – | – | – | – | – | – | – | – | –
9 | CC(=O)O[C@H]1C(=O)[C@@]2(C)[C@H]([C@H](OC(=O)c3ccccc3)[C@]3(O)C[C@H](OC(=O)[C@H](O)[C@@H](NC(=O)c4ccccc4)c4ccccc4)C(C)=C1C3(C)C)[C@]1(OC(C)=O)CO[C@@H]1C[C@@H]2O [PACLITAXEL] | – | – | – | – | – | – | – | – | – | 0.36 | 0.04 | – | 9 | – | – | – | – | – | – | –
10 | COc1ccc(/C=C/c2cc(C)n[nH]2)cc1OC | – | – | – | – | – | – | – | – | – | 33.2 | – | – | 1.4 | 68.4 | 12.6 | 22.4 | 18.5 | 54.1 | 51.3 | 38.8
11 | COc1ccc(/C=C/c2cc(C)no2)cc1OC | – | – | – | – | – | – | – | – | – | 77.8 | 63.2 | > 100 | 1.2 | 93.2 | > 100 | > 100 | > 100 | 44.7 | 87.4 | –
12 | COc1cc(CCc2cc(C)no2)ccc1O | Non-toxic | inactive | inactive | inactive | Non-toxic | Non-toxic | inactive | inactive | inactive | – | – | – | – | – | – | – | – | – | – | –
13 | Cc1cc(/C=C/c2ccc(O)c(O)c2)on1 | – | – | – | – | – | – | – | – | – | 11.8 | 13 | 6.3 | 0.9 | 26.2 | 3.3 | 7.9 | 10.5 | – | 5.3 | 8.9
14 | CC(=O)CC(=O)CCc1ccc(O)cc1 | Non-toxic | inactive | inactive | inactive | Non-toxic | Non-toxic | inactive | inactive | inactive | – | – | – | – | – | – | – | – | – | – | –
15 | Cc1cc(CCc2ccc(O)cc2)[nH]n1 | Non-toxic | inactive | inactive | inactive | Non-toxic | Non-toxic | inactive | inactive | inactive | – | – | – | – | – | – | – | – | – | – | –
16 | COc1ccc(CCc2cc(C)n[nH]2)cc1 | Non-toxic | inactive | inactive | inactive | Non-toxic | Non-toxic | inactive | inactive | inactive | – | – | – | – | – | – | – | – | – | – | –
17 | CC(=O)CC(=O)/C=C/c1ccc(O)cc1 | – | – | – | – | – | – | – | – | – | 11.6 | – | – | 1.1 | 18.9 | 20.2 | 10.6 | 8.8 | 30.6 | 36.5 | 6.8
18 | COc1ccc(CCc2cc(C)n[nH]2)cc1OC | Non-toxic | inactive | inactive | inactive | Non-toxic | Non-toxic | inactive | inactive | inactive | – | – | – | – | – | – | – | – | – | – | –
19 | COc1ccc(CCC(=O)CC(C)=O)cc1OC | Non-toxic | inactive | inactive | inactive | Non-toxic | Non-toxic | inactive | inactive | inactive | – | – | – | – | – | – | – | – | – | – | –
20 | CC(=O)/C=C(O)/C=C/c1ccc(O)c(O)c1 [HISPOLON] | – | – | – | – | – | – | – | – | – | 9.6 | 7.3 | 7.9 | 1.3 | 51.2 | 12.9 | 8.4 | 28.6 | 36.2 | 5.2 | 32.2
21 | COc1ccc(/C=C/C(=O)CC(C)=O)cc1 | – | – | – | – | – | – | – | – | – | 16.3 | 18.7 | – | 0.9 | 48.2 | 15.8 | 44.6 | 9.1 | 41.6 | 11.9 | 25
22 | COc1ccc(CCC(=O)CC(C)=O)cc1 | Non-toxic | inactive | inactive | inactive | Non-toxic | Non-toxic | inactive | inactive | inactive | – | – | – | – | – | – | – | – | – | – | –
23 | Cc1cc(/C=C/c2ccc(O)c(O)c2)[nH]n1 | – | – | – | – | – | – | – | – | – | 39.4 | 29.7 | – | 1.3 | 88.4 | 23.2 | 55.3 | 33.1 | > 100 | – | –
24 | COc1cc(CCc2cc(C)n[nH]2)ccc1O | Non-toxic | inactive | inactive | inactive | Non-toxic | Non-toxic | inactive | inactive | inactive | – | – | – | – | – | – | – | – | – | – | –
25 | COc1ccc(/C=C/C(=O)CC(C)=O)cc1OC | – | – | – | – | – | – | – | – | – | 10.6 | 8.2 | 10.6 | 1.3 | 18.1 | 8.9 | 9.3 | 8.2 | 9.9 | 4.7 | 43.1
26 | COc1cc(/C=C/c2cc(C)no2)ccc1O | – | – | – | – | – | – | – | – | – | 41.3 | 36.2 | – | 1.1 | > 100 | 20.9 | 50.5 | 28.9 | 29.8 | 33.4 | 34.6
